# Screening results deposited in PubChem by several laboratories.
# An excerpt weighted towards active compounds, which were near 4.8% of everything screened.
# ALR inh: human ALR oxidase inhibition via reduced H2O2; AID 485317; purified ALR, DTT oxidation, H2O2 HRP-luminol luminescence; inhibition, % (test concentration not listed); hit rate 3.8% among 290,000;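 active means mean replicate inhibition above about 79%, with every replicate also reaching it, limit read from the data; inconclusive means only one of the two criteria met; inactive means mean below limit and not every replicate reaching it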
# Target sequence (P55789 whole entry, looked up): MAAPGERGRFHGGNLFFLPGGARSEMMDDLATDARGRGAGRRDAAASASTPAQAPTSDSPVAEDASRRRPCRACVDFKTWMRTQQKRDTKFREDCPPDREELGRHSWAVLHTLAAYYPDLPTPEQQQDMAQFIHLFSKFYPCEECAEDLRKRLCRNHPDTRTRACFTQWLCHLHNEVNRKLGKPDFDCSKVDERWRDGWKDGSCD
# NLRP3 yeast inh: blocks the NALP3 inflammasome reconstituted in yeast; inhibition, % at 10 µM; hit rate 0.39% among 330,000; AID 2825; Yeast reconstituted NLRP3/ASC/caspase-1, beta-gal luminescence, 24 h;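 active means inhibition of 50% or more; inactive means inhibition below 50%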
# NALP1 yeast inh: NALP1 inhibition; S. cerevisiae NALP1/ASC/caspase-1 growth, X-gal OD620, 72 h; inhibition, % at 10 µM; hit rate 0.61% among 280,000; in the data active means inhibition mostly above about 24%, no sharp cut-off; inactive means mostly below about 32%
# UCH37 DUB inh: human UCH37 deubiquitinating enzyme inhibition; Q9Y5K5; purified proteasome/UCH37, Ub-AMC cleavage fluorescence; inhibition, % (test concentration not listed); hit rate 0.33% among 330,000; AID 588478;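 active means mean inhibition over replicate wells above about 20%, limit read from the data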
#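 Material: human UCH37 enzyme supplied as purified proteasome complex. Measure: % inhibition of Ub-AMC cleavage fluorescence. Medium: pH 7.4 Tris-HCl (50 mM) with ovalbumin, ATP-MgCl2, DTT. Times: 30 min preincubation with enzyme, 25 min cleavage at room temperature. Detection: AMC fluorescence intensity at 355/460 nm.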
# Calb FLC: affects C. albicans growth with fluconazole. AID 1979. growth inhibition, % (test concentration not listed). C. albicans CaCi-2 (fluconazole-resistant clinical isolate) + fluconazole, Alamar Blue growth, 48 h. hit rate 0.57% among 300,000;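 active means growth inhibition above about 58% in most replicates, limit read from the data, passing the limit was not always enough; inconclusive means exactly half the replicates above a set limit; inactive means most replicates below a set limit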;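 further: all wells also contain fluconazole at 8 µg/ml as a sub-toxic cotreatment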
# ATG4B inh: blocks human ATG4B protease cleavage of LC3 substrate. Q9Y4P1. ATG4B cleavage of LC3-PLA2, NBD-HPC fluorescence, 1 h. inhibition, % at 8.33 µM. hit rate 0.51% among 340,000. AID 504462; in the data active means inhibition above about 40%
# ATG4B conf: ATG4B (human) inhibition, single-dose confirmed; ATG4B protease fluorescent substrate cleavage assay; shares compounds with ATG4B inh; hit rate 92% among 320; inhibition, % at 8.33 µM; in the data active means inhibition above about 39%
# PLA2 ctr: PLA2 (human) inhibition in ATG4B counter-screen. shares compounds with ATG4B inh. purified PLA2, NBD-C6-HPC fluorescence, 45 min. inhibition, % at 8.33 µM. hit rate 66% among 1,600. AID 588402; in the data active means inhibition above about 50%
# Target sequence (P04054 whole entry, looked up): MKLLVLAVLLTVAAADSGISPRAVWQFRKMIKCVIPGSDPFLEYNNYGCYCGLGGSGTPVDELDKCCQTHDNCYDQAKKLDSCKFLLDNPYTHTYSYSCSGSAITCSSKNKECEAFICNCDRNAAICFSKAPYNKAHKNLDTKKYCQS
# Hits are given with their value; . = inactive; ? = inconclusive; / = not tested or not shown.
SMILES,ALR inh,NLRP3 yeast inh,NALP1 yeast inh,UCH37 DUB inh,Calb FLC,ATG4B inh,PLA2 ctr,others
C=CCc1cccc(C=Nc2ncn[nH]2)c1O,/,/,/,.,/,/,/,
O=C(NC1=NCCS1)c1cc(-c2ccc(F)cc2)nc2ccccc12,.,.,.,.,.,.,/,
CC(=NNC(=O)c1cc(Cl)ccc1O)C12CC3CC(CC(C3)C1)C2,/,/,/,.,/,/,/,
Cc1[nH]nc(SCC(=O)NCc2ccccc2)c1[N+](=O)[O-],/,.,.,/,.,.,/,
O=C(NCc1ccncc1)c1cccc(S(=O)(=O)Nc2ccc(SC(F)F)cc2)c1,.,.,/,.,/,.,/,
COc1ccc(-n2c(CCc3ccccc3)nnc2SCC(=O)c2ccccc2)cc1,.,.,.,.,.,60,61,
Nc1nc(SCc2nnc(SCC(=O)O)n2-c2ccccc2)nc2sc3c(c12)CCCC3,.,.,.,.,.,46,63,
Cc1nn(Cc2c(F)c(F)c(F)c(F)c2F)c(C)c1NC(=O)c1ccc(COc2ccc(F)cc2)o1,.,.,.,.,.,67,68,
COc1ccc(C)cc1S(=O)(=O)N(CC(=O)Nc1cc([N+](=O)[O-])ccc1C)c1ccc(C)c(C)c1,.,.,.,.,.,77,87,
CN1/C(=C\C(=S)NC(=O)c2ccccc2Cl)C(C)(C)c2ccccc21,.,.,.,.,.,49,.,
O=C(CCC1CCCCC1)Nc1ccccc1-c1ccccc1,.,.,.,.,.,53,54,
O=C(c1ccc2ccccc2c1)N1CCN(c2ccc(O)cc2)CC1,/,.,.,.,?,.,/,
COc1ccc(C)cc1S(=O)(=O)N(CC(=O)Nc1cccc([N+](=O)[O-])c1)c1cc(C)cc(C)c1,/,.,.,.,.,83,86,
CCCOc1cccc(OCCSc2nc(C)cc(=O)[nH]2)c1,.,.,.,.,.,.,/,
Cc1ccc(NC(NC(=O)c2cccs2)C(Cl)(Cl)Cl)cc1C (configuration not stated),.,.,.,.,.,.,/,
COc1ccc(C(=O)NC2CCC(O)CC2)cc1S(=O)(=O)NCc1ccc(Cl)cc1 (configuration not stated),.,.,/,.,/,.,/,
CS(=O)(=O)Nc1ccc(C2=NN(C(=O)C3CCCCC3)C(c3cccs3)C2)cc1 (configuration not stated),.,.,.,.,.,77,81,
CCCCCCn1c(=O)c(C(=O)NN=Cc2cccc(F)c2)c(O)c2ccccc21,/,/,/,.,/,/,/,
COc1ccc(-n2nnnc2SCC(=O)c2cccc(OC)c2)cc1,.,.,.,.,.,.,/,
C=CCN1C(=O)C(CC(=O)O)SC1=NN=Cc1ccc(N(CC)CC)cc1 (configuration not stated),/,/,/,.,/,/,/,
Cc1cccc(C=Nn2c(C)nc3ccccc3c2=O)c1,/,/,/,.,/,/,/,
O=C(NCc1ccc(Cl)cc1)c1ccccc1CCc1ccccc1,.,.,.,.,.,55,53,
CCC(CO)n1c(SCc2cc([N+](=O)[O-])cc3c2OCOC3)nc2ccccc2c1=O (configuration not stated),.,.,.,.,.,43,55,
CC1/C(=N/O)CC(c2ccccc2)N(C)C1c1ccccc1 (configuration not stated),.,.,.,/,.,57,.,
C/C(=N\NC(=O)c1cccc(N/N=C(\C)c2cc(O)ccc2O)c1)c1cc(O)ccc1O,?,.,.,/,103,46,78,
COc1ccc(C=NNC(=O)OC(C)(C)C)cc1OC,/,/,/,.,/,/,/,
O=C(/C=C/N1CCOCC1)c1coc2ccccc12,.,.,.,/,.,44,.,
CC(=NNC(=O)c1ccc(O)cc1)c1ccc2c(c1)Nc1ccccc1S2,/,/,/,.,/,/,/,
c1ccc(NCCc2ccccn2)cc1,/,/,/,.,/,.,/,
CCc1ccc(OCC(=O)NN=Cc2ccc(OS(=O)(=O)c3ccc(C)cc3)c(OC)c2)cc1,/,/,/,.,/,/,/,
